In ChEMBL document CHEMBL1131440, “Synthesis and potent antifolate activity and cytotoxicity of B-ring deaza analogues of the nonpolyglutamatable dihydrofolate reductase inhibitor Nalpha-(4-amino-4-deoxypteroyl)-Ndelta-hemiphthaloyl- L-ornithine (PT523)” (J Med Chem, 1998) one finds IC50 data, which are given here for two compounds.

Assay [1] is described as follows: Compound was tested for in vitro antitumor activity, using SCC25 human head and neck squamous carcinoma cells. It is filed as functional. As to conditions: SCC-25. The procedure, abridged: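 Clonogenic assay: SCC25 cells exposed to graded drug concentrations for 72 h at 37 °C, 5% CO2, in DMEM with 10% FBS and hydrocortisone ([…]). Then replated as single cells at drug-dependent densities and grown in drug-free medium 10-14 days. Colonies stained with crystal violet; only colonies of ≥50 cells scored. IC50 is mean ± SD of ≥3 assays on different days.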

Another assay concerns HL-60. Nature of the assay: Compound was evaluated for in vitro activity against HL-60(TB) leukemia cell lines (Human tumor cells ). Format: functional, cell-based. The procedure, abridged:
(§1)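 NCI Developmental Therapeutics Program human tumor cell panel; drug exposure in 96-well plates for the last 48 h of a 72-h incubation, then cells stained for total protein with sulforhodamine B per the standard NCI protocol. Data supplied by NCI.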

For another assay, the system named is BT-549. Briefly: Compound was evaluated for in vitro activity against BT-549 breast cancer cell lines (Human tumor cells ). It is filed as functional, cell-based. The procedure, abridged: as §1
The next assay concerns COLO 205. Briefly: Compound was evaluated for in vitro activity against COLO 205 Colon cell lines (Human tumor cells ). Format: functional, cell-based. The procedure, abridged: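 Total protein then stained with sulforhodamine B following the standard NCI protocol. Data supplied by the NCI Developmental Therapeutics Program.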
A further assay has as its system Hs-578T. Briefly: Compound was evaluated for in vitro activity against Hs 578.T breast cancer cell lines (Human tumor cells ). Format: functional, cell-based. The procedure, abridged:
as §1

The subject of another assay is Malme-3M. Nature of the assay: Compound was evaluated for in vitro activity against MALME-3M Melanoma cell lines (Human tumor cells ). It is filed as functional, cell-based. The gist of the method: as §1
Another assay deals with SK-MEL-2. Briefly: Compound was evaluated for in vitro activity against SK-MEL-2 Melanoma cell lines (Human tumor cells ). Format: functional, cell-based. The procedure, abridged:
as §1

The next assay concerns A549. Briefly: Compound was evaluated for in vitro activity against A549/ATCC lung cancer cell lines (Human tumor cells ).
The subject of a further assay is DU-145. Nature of the assay: Compound was evaluated for in vitro activity against DU-145 prostate cell lines (Human tumor cells ). Format: functional, cell-based. The procedure, abridged:
as §1

In another assay the test system is UACC-257. Nature of the assay: Compound was evaluated for in vitro activity against UACC-257 Melanoma cell lines (Human tumor cells ). Format: functional, cell-based. The gist of the method:
as §1

The subject of another assay is TK-10. Nature of the assay: Compound was evaluated for in vitro activity against TK-10 kidney cell lines (Human tumor cells ). Format: functional, cell-based. The gist of the method:
as §1

The test system of the next assay is NCI-H226. Nature of the assay: Compound was evaluated for in vitro activity against NCI-H226 lung cancer cell lines (Human tumor cells ). Format: functional, cell-based. The gist of the method: as §1
For another assay, the system named is RXF 393. Briefly: Compound was evaluated for in vitro activity against RXF-393 kidney cell lines (Human tumor cells ). Format: functional, cell-based. The procedure, abridged:
as §1

A further assay concerns K562. Nature of the assay: Compound was evaluated for in vitro activity against K562 leukemia cell lines (Human tumor cells ). Format: functional, cell-based. The gist of the method: as §1
For the next assay, the system named is CCRF-CEM. Nature of the assay: Compound was evaluated for in vitro activity against CCRF-CEM leukemia cell lines (Human tumor cells ). Format: functional, cell-based. The gist of the method: as §1
For another assay, the system named is PC-3. Nature of the assay: Compound was evaluated for in vitro activity against PC-3 prostate cell lines (Human tumor cells ). It is filed as functional, cell-based. The gist of the method: as §1
The next assay concerns HCC 2998. Briefly: Compound was evaluated for in vitro activity against HCC2998 Colon cell lines (Human tumor cells ). Format: functional, cell-based. The gist of the method: as §1
The test system of a further assay is MDA-MB-435. Nature of the assay: Compound was evaluated for in vitro activity against MDA-MB-435 breast cancer cell lines (Human tumor cells ). It is filed as functional, cell-based. The procedure, abridged:
as §1

The next assay has as its system KM12. Briefly: Compound was evaluated for in vitro activity against KM-12 Colon cell lines (Human tumor cells ). Format: functional, cell-based. The procedure, abridged: as §1
The subject of another assay is A498. Briefly: Compound was evaluated for in vitro activity against A498 kidney cell lines (Human tumor cells ). Format: functional, cell-based. The procedure, abridged: as §1
In another assay the test system is M14. Nature of the assay: Compound was evaluated for in vitro activity against M14 Melanoma cell lines (Human tumor cells ). Format: functional, cell-based. The procedure, abridged:
as §1

The subject of a further assay is NCI-H522. Briefly: Compound was evaluated for in vitro activity against NCI-H522 lung cancer cell lines (Human tumor cells ). Format: functional, cell-based. The procedure, abridged:
as §1

A further assay concerns U-251. Briefly: Compound was evaluated for in vitro activity against U251 CNS cell lines (Human tumor cells ). Format: functional, cell-based. The gist of the method:
as §1

The next assay deals with SNB-. Nature of the assay: Compound was evaluated for in vitro activity against […] CNS cell lines (Human tumor cells ). Format: functional, cell-based. The procedure, abridged: as §1
The subject of another assay is OVCAR-5. Nature of the assay: Compound was evaluated for in vitro activity against OVCAR-5 Ovary cell lines (Human tumor cells ). Format: functional, cell-based. The gist of the method: as §1
The next assay relates to OVCAR-4. Briefly: Compound was evaluated for in vitro activity against OVCAR-4 Ovary cell lines (Human tumor cells ). It is filed as functional, cell-based. The procedure, abridged:
as §1

The subject of another assay is SK-MEL-28. Nature of the assay: Compound was evaluated for in vitro activity against SK-MEL28 Melanoma cell lines (Human tumor cells ). It is filed as functional, cell-based. The gist of the method:
as §1

The subject of another assay is T47D. Briefly: Compound was evaluated for in vitro activity against T-47D breast cancer cell lines (Human tumor cells ). It is filed as functional, cell-based. The gist of the method: as §1
Another assay deals with EKVX. Briefly: Compound was evaluated for in vitro activity against EKVX lung cancer cell lines (Human tumor cells ). Format: functional, cell-based. The procedure, abridged:
as §1

In the next assay the test system is IGROV-1. Briefly: Compound was evaluated for in vitro activity against IGROV1 Ovary cell lines (Human tumor cells ). Format: functional, cell-based. The gist of the method: as §1
The test system of the next assay is RPMI-8226. Briefly: Compound was evaluated for in vitro activity against RPMI-8226 leukemia cell lines (Human tumor cells ). It is filed as functional, cell-based. The gist of the method:
as §1

The test system of the next assay is SR. Nature of the assay: Compound was evaluated for in vitro activity against SR leukemia cell lines (Human tumor cells ). It is filed as functional, cell-based. The gist of the method: as §1
For another assay, the system named is HOP-92. Briefly: Compound was evaluated for in vitro activity against HOP-92 lung cancer cell lines (Human tumor cells ). Format: functional, cell-based. The gist of the method:
as §1

The next assay deals with SF-295. Nature of the assay: Compound was evaluated for in vitro activity against SF-295 CNS cell lines (Human tumor cells ). Format: functional, cell-based. The procedure, abridged: as §1
Another assay concerns MOLT-4. Briefly: Compound was evaluated for in vitro activity against MOLT-4 leukemia cell lines (Human tumor cells ). Format: functional, cell-based. The procedure, abridged:
as §1

What is called IC50 is the concentration that inhibits the measured activity by half. Read a high IC50 as a need for much substance. Regarding `Nc1nc(N)c2cc(CNc3ccc(C(=O)NC(CCCNC(=O)c4ccccc4C(=O)O)C(=O)O)cc3)ccc2n1` (stereo unspecified), in [1], the IC50 was determined as 0.61 nM.

For `CN(Cc1cnc2nc(N)nc(N)c2n1)c1ccc(C(=O)N[C@@H](CCC(=O)O)C(=O)O)cc1` [METHOTREXATE], the IC50 is 39 nM with HL-60; greater than 1000 nM in the assay with BT-549; 870 nM in the assay with COLO 205; greater than 1000 nM with Hs-578T; greater than 1000 nM in the assay on Malme-3M; 15 nM in assay [1]. Further, the IC50 in the assay with SK-MEL-2 was greater than 1000 nM; with A549, 33 nM; with DU-145 it was 45 nM; with UACC-257, 790 nM; in the assay on TK-10, greater than 1000 nM; in the assay on NCI-H226 it was greater than 1000 nM. For the same compound, the IC50 in the assay with RXF 393 was greater than 1000 nM; in the assay on K562 it was 26 nM; with CCRF-CEM it was 29 nM; with PC-3, 27 nM; in the assay on HCC 2998, 110 nM; with MDA-MB-435 it was greater than 1000 nM. For the same compound, the IC50 was 33 nM in the assay with KM12; greater than 1000 nM with A498; 32 nM in the assay with M14; 450 nM in the assay with NCI-H522; 63 nM in the assay on U-251; greater than 1000 nM in the assay on SNB-. For the same compound, the IC50 was 980 nM with OVCAR-5; greater than 1000 nM in the assay with OVCAR-4; greater than 1000 nM in the assay with SK-MEL-28; greater than 1000 nM in the assay on T47D; greater than 1000 nM with EKVX; 65 nM in the assay on IGROV-1. For the same compound, the IC50 with RPMI-8226 is 33 nM; with SR it was 33 nM; in the assay with HOP-92 it was greater than 1000 nM; in the assay on SF-295, 36 nM; in the assay with MOLT-4, 28 nM.
